NF-kB neuron act – NF-kB expression increase, human neuronal cells | hit rate 1.6% among 190,000 | NF-kB reporter expression; hits give high values | AID 1239 | fold change at 12.5 µM; in the data active = fold change above about 3.3
STAT1 activator – activators of IFN-gamma induced STAT1 signaling; hit rate 2.6% among 200,000; NIH 3T3 STAT1-luciferase reporter, luminescence; 100% = IFN-gamma alone, no compound; activation (% of control), % at 5.5 µM;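 active = activation above the screen-wide mean activation plus 3 SD, cut at about 130% in these data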
APP 5'UTR act – APP 5'UTR luciferase reporter activation; SH-SY5Y APP 5'UTR luciferase reporter, luminescence; zero percent = DMSO vehicle wells; hit rate 1% among 190,000; activation, % at 2 µM;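 active = activation above a set limit, based on mean plus 3 SD of controls, cut at about 140% in these data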
STAT1 blocker – STAT1 signaling inhibition. AID 920. hit rate 0.35% among 200,000. inhibition, % at 5.5 µM. NIH 3T3 STAT1-luciferase reporter, IFN-gamma, luminescence;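 active = inhibition above a set limit, the mean inhibition across all tested compounds plus 3 SD, cut at about 34% in these data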
STAT3 inh – inhibitors of IL-6 induced STAT3 signaling. hit rate 0.89% among 190,000. AID 862. inhibition, % at 5.5 µM. U3A cells, IL-6 STAT3-luciferase reporter, luminescence; host cell line lacks STAT1;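 active = inhibition above the mean inhibition across all screened compounds plus 3 SD, cut at about 44% in these data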
STAT3 act – STAT3 signaling activation. U3A cells, IL-6 STAT3-luciferase reporter, luminescence; 100% = signal with IL-6 EC80 alone. activation (% of control), % at 5.6 µM. hit rate 0.91% among 190,000;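 active = activation above the screen-wide mean of compound activation plus 3 SD, cut at about 130% in these data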
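Test system: human U3A cells carrying STAT3-luciferase construct; control set: IL-6-only wells as 100% reference; timing: compound pre-incubation 1 h before IL-6, then 6 h stimulation at 37 °C; also added: IL-6 stimulus at 33 ng/mL final; evaluation: % activation versus median of IL-6-stimulated wells; detection: reporter luminescence signal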
A number is an active result; i = inactive; nt = not tested or not shown. Rows were chosen to be rich in hits. Some 5.1% of all compounds tested hit in one or more screens of this group.

SMILES | NF-kB neuron act | STAT1 activator | APP 5'UTR act | STAT1 blocker | STAT3 inh | STAT3 act
COC(=O)c1ccc2nc(NC(=O)C3CCCCC3)sc2c1 | i | i | 141 | i | i | i
NC(=O)c1cccnc1Nc1cccc(F)c1 | i | i | i | i | i | i
Cc1cc(C(=O)COC(=O)C2COc3ccccc3O2)c(C)n1CC1CCCO1 (stereo not given) | i | i | i | i | i | i
S=c1[nH]nc(-c2ccc(Br)cc2)n1Cc1ccccc1 | i | i | i | i | i | i
O=c1[nH]c(N/N=C\c2ccc(F)cc2)nc2ccccc12 | 4.1 | 150 | 189 | i | i | i
Cc1cccc(-c2nc(=S)c3c(o2)CCCC3)c1 | i | 139.0 | i | i | i | i
O=[N+]([O-])c1cc(O)c2ncccc2c1 | 5.8 | i | i | i | i | i
CC(=O)Nc1ccc(-c2csc(Nc3cc(C)ccn3)n2)cc1 | i | 140 | i | i | i | i
CCOC(=O)c1[nH]c2ccccc2c1NC(=O)c1ccc(S(=O)(=O)N(C)C)cc1 | i | i | i | i | i | i
Cc1cccc(CN2CCN(Cc3cccc(-n4cccn4)c3)CC2CCO)n1 (stereo not given) | i | i | i | i | i | i
CC1CCN(C(=O)c2cc(F)c(F)cc2Cl)CC1 | i | i | i | i | i | i
Cc1cc(C)nc(Oc2ccc(Br)cc2Br)n1 | i | 142.0 | i | i | i | i
O=c1oc2ccccc2cc1-c1ccccc1 | i | i | i | i | i | i
O=C(N/N=C/C=C/c1ccccc1)c1ccncc1 | i | i | i | i | i | i
Cc1ccc2nc(-c3ccccn3)oc2c1 | 4.5 | i | 176 | i | i | i
CCOC(=O)c1noc(C)c1C(=O)Nc1nccs1 | 6 | i | i | i | i | i
Cc1cccc2c(=O)c(C(=O)NCc3cccs3)c[nH]c12 | nt | 135.5 | i | i | i | i
O=C(c1ccc(-c2ccc(Cl)cc2)o1)N1CCN(c2ccc([N+](=O)[O-])cc2Cl)CC1 | i | i | i | i | i | i
CC(C)c1cc(C(=O)Nc2cccc(Cl)c2)no1 | 11 | i | 187 | i | i | i
CCc1cc2c(=O)n(-c3ccc(C)cc3)cnc2s1 | 4.24 | 138.7 | i | i | i | i
Cc1cc(NC(=O)CN(C)C)c([N+](=O)[O-])cc1C | i | i | i | i | i | i
COc1cccc2cc(-c3nc(-c4cccs4)cs3)c(=O)oc12 | i | 133 | i | i | i | i
NC(=O)NCc1cccs1 | i | i | i | i | i | i
C=CC[N+](C)(C)C/C(Cl)=C(\Cl)c1ccccc1 | i | i | i | i | i | i
Cc1cc(C)nc(NC(=O)CSc2ncccn2)n1 | i | i | i | i | i | i
SMILES | NF-kB neuron act | STAT1 activator | APP 5'UTR act | STAT1 blocker | STAT3 inh | STAT3 act
NC(=O)CSCc1nc2ccccc2s1 | i | i | i | i | i | 135
Cc1ccc(C(=O)Nc2nc3ccc(S(C)(=O)=O)cc3s2)o1 | i | i | i | i | i | i
O=C(Nc1nc2ccc(F)cc2s1)c1ccccn1 | i | i | i | 69.7 | 95.5 | i
Cc1ccc(Nc2nc(-c3c(C)nc4ncccn34)cs2)cc1 | i | i | i | i | i | i
Cc1ccccc1NC(=S)NNC(=O)c1csc2c1CCC(C)C2 (stereo not given) | i | i | 180.0 | i | i | i
Cc1ccc([N+](=O)[O-])cc1NC(=O)c1cccs1 | i | i | i | i | i | i
FC(F)(F)c1cc(Oc2ccccc2Cl)nc(-c2ccccn2)n1 | i | i | i | i | i | i
O=C(CSc1ncn(-c2ccccc2)n1)c1cccs1 | 3.5 | 129 | i | i | i | i
CC(=Nc1cccc(C)c1)c1sc2ccccc2c1O | 6.01 | 169.8 | 137.3 | i | i | 137.9
c1ccc(-c2nc(-c3ccccn3)no2)cc1 | i | i | i | 62 | 98 | i
NNc1nc(-c2ccccc2)nc2sc3c(c12)CCCC3 | i | 140 | 171 | i | i | 139
CCN=C1NN=C(c2c[nH]c3ccccc23)CS1 | nt | i | 161.6 | i | i | i
O=c1cc(-c2ccccc2[N+](=O)[O-])oc2ccccc12 | i | i | i | i | i | i
CC(=O)Cn1nnc2sc(-c3ccccc3)cc2c1=O | i | 145.8 | i | i | i | i
CN(C)/C=N/c1ncn(-c2ncc(C(F)(F)F)cc2Cl)n1 | i | 133 | i | i | i | i
CCOc1ccc2nc(NC(=O)CSC3=NCCS3)sc2c1 | i | 129.0 | i | i | i | i
O=C(c1ccc([N+](=O)[O-])cc1)N1CCN(Cc2ccccc2[N+](=O)[O-])CC1 | i | i | i | i | i | i
Cn1c(=O)c2c(nc(NC(Cc3ccccc3)C(=O)O)n2Cc2ccccc2)n(C)c1=O (stereo not given) | i | i | i | i | i | i
O=C(Cn1cnc2sc(-c3ccccc3)cc2c1=O)N1CCOCC1 | i | i | i | i | i | i
Cc1ccc(NC(=O)Cn2nnc3ccccc32)cc1 | i | i | i | i | i | i
CCCn1c(SCC(=O)NCc2ccccc2Cl)n[nH]c1=O | i | i | i | i | i | i
C=CCn1c(SCC(=O)OCC)nc(C(F)(F)F)cc1=O | i | i | i | i | i | i
COC(=O)c1sc(NC(=S)NC(=O)c2ccccc2F)nc1C | i | 129 | i | i | i | i
CC(=O)Nc1cccc(-c2nc3ccccc3s2)c1 | i | 148 | i | i | i | i
O=C(CCCCCNC(=S)Nc1ccccc1)C[N+](=O)[O-] | i | i | i | i | i | i
SMILES | NF-kB neuron act | STAT1 activator | APP 5'UTR act | STAT1 blocker | STAT3 inh | STAT3 act
COCCNS(=O)(=O)c1cc(OC)ccc1OC | i | i | i | i | i | i
COc1ccc(NC(=O)CN2C(=O)CSC(C)C2=O)cc1 (stereo not given) | i | i | i | i | i | i
CC(=O)Nc1cccc(-c2nc3ccc(NC(C)=O)cc3s2)c1 | i | 140 | i | i | i | i
COc1ccccc1N1CCN(C(=O)c2cc(-c3ccc(C)cc3)on2)CC1 | i | i | i | i | i | i
Fc1ccc2c(c1)/C(=N/Nc1ccccn1)CCS2 | i | i | i | i | i | i
CC1CC1C(=O)OCC(=O)Nc1ccc2[nH]c(=O)[nH]c2c1 (stereo not given) | i | i | i | i | i | i
CC1SCC(=O)N(CC(=O)Nc2ccc3c(c2)OCCO3)C1=O (stereo not given) | i | i | i | i | i | i
COc1ccc(-c2nnc(SCc3ccccc3F)o2)cc1 | 7.7 | 142 | 157 | i | i | i
O=c1cc(-c2ccccc2F)oc2ccccc12 | i | 135 | i | i | i | i
c1ccc(Nc2scc(-c3ccccc3)[n+]2Cc2ccco2)cc1 | 3.43 | 142.6 | i | i | i | i
C[C@H]1CC[C@H]2C(=O)N[C@H](Cc3ccccc3)C(=O)N2[C@@H]1c1ccccc1 | i | i | i | i | i | i
O=C(O)c1ccc(NC(=O)c2cn(-c3ccccc3)nc2-c2ccc(F)cc2)cc1 | i | 135 | i | i | i | i
O=C(O)c1ccc(-c2nc(-c3ccccc3Cl)cs2)cc1 | i | 134 | i | i | i | i
